From ChEMBL document CHEMBL1130160 (J Med Chem, 1997)
The source made the active and inactive calls. The rule behind the calls is not given here.

How the values were obtained:
Rattus norvegicus [1] = assay: Dose required to reduce serum cholesterol by 50% relative to OVX controls was determined (in vivo); assay type: functional
Summary of the method: (§1)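 OVX Sprague–Dawley rats (75 days old), 5–6 per group, dosed once daily by oral gavage for 4 consecutive days, starting 14 days after ovariectomy. Vehicle was 20% β-hydroxycyclodextrin at 1 mL/kg, or 1.5% carboxymethylcellulose in some cases. Rats were fasted after the last dose and bled by cardiac puncture next morning.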

Estrogen receptor [2] = target: T1, Estrogen receptor (Homo sapiens, UniProt Q92731+P03372); conditions: mcf7
Rattus norvegicus [3] = assay: Minimum effective dose at which significant increase in uterine eosinophil peroxidase (EPO) activity in rat was determined (in vivo); assay type: functional; conditions: read-out: MED
Rattus norvegicus [4] = assay: Minimum effective dose at which significant increase in uterine weight/body weight in rat was determined (in vivo); assay type: functional; conditions: read-out: MED
Summary of the method: (§2)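 In 75-day OVX Sprague–Dawley rats dosed orally for 4 days, beginning 2 weeks post-ovariectomy with 5–6 rats per group, whole uteri were weighed the morning after fasting. MED is the lowest dose giving a significant (p≤0.05) rise in uterine weight/body weight, expressed as % increase over OVX controls ±SE.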

Rattus norvegicus [5] = assay: Percent decrease in serum cholesterol relative to OVX control at 10 mg/kg in rat was determined (in vivo); assay type: functional; summary of the method: as §1
Rattus norvegicus [6] = assay: Percent decrease in serum cholesterol relative to OVX control at 1 mg/kg in rat; assay type: functional; summary of the method: as §1
Rattus norvegicus [7] = assay: Percent decrease in serum cholesterol relative to OVX control at 0.1 mg/kg in rat was determined (in vivo); assay type: functional; summary of the method: as §1
Rattus norvegicus [8] = assay: Eosinophil peroxidase activity expressed as Vmax was determined in rat (in vivo) Eosinophil peroxidase activity expressed as Vmax was determined in rat (in vivo); assay type: functional; design: unit not given here
Rattus norvegicus [9] = assay: Minimum effective dose at which significant increase in uterine weight/body weight in rat was determined (in vivo); expressed as % increase relative to ovariectomized (OVX) controls; assay type: functional; summary of the method: as §2
Rattus norvegicus [10] = assay: Percent decrease in serum cholesterol relative to OVX control at 1.0 mg/kg in rats; assay type: functional; summary of the method: as §1
Rattus norvegicus [11] = assay: Percent decrease in serum cholesterol relative to OVX control at 0.1 mg/kg in rats; assay type: functional; summary of the method: as §1
MCF7 = assay: Inhibition of MCF-7 cell proliferation stimulated by 10e-[…] M 17-beta-estradiol; Not active at the doses tested; assay type: functional, cell-based, Homo sapiens
Estrogen receptor [12] = target: T1, Estrogen receptor; assay: In vitro relative binding affinity by competition with [3H]17-beta-estradiol for estrogen receptor in MCF-7 cell lysate; Not active at the doses tested; assay type: cell-based
Summary of the method: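 Human MCF-7 cell lysate (0.5–1.0 mg/mL total protein) incubated 18 h at 4 °C with 0.5 nM [3H]17β-estradiol and serial dilutions of test compound. Unbound radioligand removed with dextran/charcoal and centrifugation; bound label in the supernatant counted by scintillation. RBA = IC50(17β-estradiol)/IC50(test compound) × 100.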

Rattus norvegicus [13] = assay: Percent protection of bone mineral density in the distal femur of OVX rat at a dose of 1 mg/kg/day; assay type: functional
Summary of the method: (§3)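 OVX Sprague–Dawley rats (6-month old, or 75-day old in one case) were dosed orally each day for 35 days, starting 4 days after ovariectomy. Digitized X-rays of the right distal femoral metaphysis gave BMD. % protection = (test − OVX)/(sham − OVX) × 100, reported ±SE.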

Rattus norvegicus [14] = assay: Percent protection of bone mineral density in the distal femur of OVX rat at a dose of 0.1 mg/kg/day; assay type: functional; summary of the method: as §3
Rattus norvegicus [15] = assay: Percent protection of bone mineral density in the distal femur of OVX rat at a dose of 10 mg/kg/day; assay type: functional; summary of the method: as §3
Rattus norvegicus [16] = assay: Percent protection of bone mineral density in the distal femur of OVX rat at a dose of 0.01 mg/kg/day; assay type: functional; summary of the method: as §3

IC50 (Estrogen receptor [2]) [nM]	relative binding affinity (RBA) (Estrogen receptor [12])	Compound	ED50 (Rattus norvegicus [1]) [mg/kg]	minimal effective dose (Rattus norvegicus [3]) [mg/kg]	minimal effective dose (Rattus norvegicus [4]) [mg/kg]	Decrease (Rattus norvegicus [5]) [%]	Decrease (Rattus norvegicus [6]) [%]	Decrease (Rattus norvegicus [7]) [%]	Eosinophil peroxidase activity (Vmax) (Rattus norvegicus [8])	Increase (Rattus norvegicus [9]) [%]	Decrease (Rattus norvegicus [10]) [%]	Decrease (Rattus norvegicus [11]) [%]	IC50 (MCF7)	Protection (Rattus norvegicus [13]) [%]	Protection (Rattus norvegicus [14]) [%]	Protection (Rattus norvegicus [15]) [%]	Protection (Rattus norvegicus [16]) [%]
10	–	CCCCc1ccc(-c2sc3cc(O)ccc3c2C(=O)c2ccc(OCCN3CCCCC3)cc2)cc1	2.3	10	> 10	72	14.5	21.3	20.8	–	–	–	–	–	–	–	–
100	–	CCSCc1ccc(-c2sc3cc(O)ccc3c2C(=O)c2ccc(OCCN3CCCCC3)cc2)cc1	2.5	1	1	63	40.1	21.7	36.9	30.5	–	–	–	–	–	–	–
–	–	O=C(c1ccc(OCCN2CCCCC2)cc1)c1c(C2CCCCC2)sc2cc(O)ccc12	2.1	> 10	1	61.7	–	–	–	30.2	52.9	-0.1	–	–	–	–	–
–	–	C[C@]12CC[C@@H]3c4ccc(O)cc4CC[C@H]3[C@@H]1CC[C@@H]2O [ESTRADIOL]	–	–	–	–	–	–	–	–	–	–	Not Active	–	–	–	–
–	–	CCc1sc2cc(O)ccc2c1C(=O)c1ccc(OCCN2CCCCC2)cc1	–	> 10	10	31.1	–	–	–	55.03	26.5	4.4	–	–	–	–	–
300	inactive	Cc1ccc2c(C(=O)c3ccc(OCCN4CCCCC4)cc3)c(-c3ccc(O)cc3)sc2c1.Cl	> 10	> 10	1	21.6	33.9	16.9	–	23.9	–	–	–	–	–	–	–
–	–	O=C(c1ccc(OCCN2CCCCC2)cc1)c1c(-c2ccc(O)cc2)sc2cc(O)ccc12 [RALOXIFENE]	0.2	> 10	0.1	74	66.7	44.9	–	23.5	–	–	–	57.7	50	53.8	9.6
–	–	CC(C)c1sc2cc(O)ccc2c1C(=O)c1ccc(OCCN2CCCCC2)cc1	> 10	> 10	> 10	35	–	–	–	–	30.5	12.4	–	–	–	–	–
–	–	O=C(c1ccc(OCCN2CCCCC2)cc1)c1c2ccc(O)cc2sc1[C@H]1CC[C@H](O)CC1	1	> 10	0.1	60.4	–	–	–	46.7	41.1	48.7	–	61.3	17	67.4	–
100	–	Cc1cc(-c2sc3cc(O)ccc3c2C(=O)c2ccc(OCCN3CCCCC3)cc2)cc(C)c1O	1.8	1	1	69.1	40.2	23.1	40.8	33.8	–	–	–	–	–	–	–
–	–	C=Cc1ccc(-c2sc3cc(O)ccc3c2C(=O)c2ccc(OCCN3CCCCC3)cc2)cc1	10	1	0.1	49.7	41.5	-7	48	26.9	–	–	–	–	–	–	–

Compound	IC50 (Estrogen receptor [2]) [nM]	relative binding affinity (RBA) (Estrogen receptor [12])	ED50 (Rattus norvegicus [1]) [mg/kg]	minimal effective dose (Rattus norvegicus [3]) [mg/kg]	minimal effective dose (Rattus norvegicus [4]) [mg/kg]	Decrease (Rattus norvegicus [5]) [%]	Decrease (Rattus norvegicus [6]) [%]	Decrease (Rattus norvegicus [7]) [%]	Eosinophil peroxidase activity (Vmax) (Rattus norvegicus [8])	Increase (Rattus norvegicus [9]) [%]	Decrease (Rattus norvegicus [10]) [%]	Decrease (Rattus norvegicus [11]) [%]	IC50 (MCF7)	Protection (Rattus norvegicus [13]) [%]	Protection (Rattus norvegicus [14]) [%]	Protection (Rattus norvegicus [15]) [%]	Protection (Rattus norvegicus [16]) [%]
O=C(c1ccc(OCCN2CCCCC2)cc1)c1c(-c2ccncc2)sc2cc(O)ccc12	100	–	14.6	> 10	1	47.6	–	–	–	33.3	24	7.2	–	–	–	–	–
O=C(c1ccc(OCCN2CCCCC2)cc1)c1c(-c2cc[n+]([O-])cc2)sc2cc(O)ccc12	100	–	> 10	> 10	> 10	42.6	–	–	–	–	1.8	-16.6	–	–	–	–	–
